Test results: ChEMBL document CHEMBL1687709 (Antimicrob Agents Chemother, 2008)

Assays:
Format in all cases: ADME, organism-based
[1] = Plasma concentration in HIV-infected patient at 480 mg/m2, po administered every 12 hrs for 6 weeks co-administered with 120 mg/m2 of ritonavir and saquinavir measured 12 hrs after last dose; settings: human
Summary of the method: (§1)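 Step 2 SQV 750 mg/m2 q12h was added by week 4 when LPV IQ was <15. A second 12-h intensive PK study ran after 2 weeks of SQV plus LPV/r (week 6), with plasma predose and at 1, 2, 3, 6 and 12 h. HPLC-UV at 212 nm (LPV 0.100–40, SQV 0.050–20 μg/ml). Noncompartmental AUC, Cmax, Tmax and C12h.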

[2] = Cmax in HIV-infected patient at 480 mg/m2, po administered every 12 hrs for 6 weeks co-administered with 120 mg/m2 of ritonavir and saquinavir; parameters: route oral; settings: human, in vivo; summary of the method: as §1
[3] = Tmax in HIV-infected patient at 480 mg/m2, po administered every 12 hrs for 6 weeks co-administered with 120 mg/m2 of ritonavir and saquinavir; settings: human, in vivo; summary of the method: as §1
[4] = AUC in HIV-infected patient at 480 mg/m2, po administered every 12 hrs for 6 weeks co-administered with 120 mg/m2 of ritonavir and saquinavir; settings: human, plasma; summary of the method: as §1
[5] = Clearance in HIV-infected patient at 400 mg/m2, po administered every 12 hrs for 2 weeks co-administered with 120 mg/m2 of ritonavir; settings: human, in vivo, in the assay text read “100 mg/m2 of ritonavir” for “120 mg/m2 of ritonavir”
Summary of the method: (§2)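 Treatment-experienced HIV-infected children and adolescents. Without NNRTI: LPV/r 400/100 mg/m2 q12h. With NNRTI: 480/120 mg/m2 q12h. Given as gel capsule or liquid. After 2 weeks, a 12-h intensive PK study followed an observed dose, no standardized meal. Plasma (EDTA) was drawn predose and at 1, 2, 3, 6 and 12 h. LPV was measured by HPLC-UV at 212 nm (range 0.100–40 μg/ml). Noncompartmental AUC, Cmax, Tmax, C12h and CL/F.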

[6] = Plasma concentration in HIV-infected patient at 400 mg/m2, po administered every 12 hrs for 2 weeks co-administered with 120 mg/m2 of ritonavir measured 12 hrs after last dose; settings: human, in the assay text read “100 mg/m2 of ritonavir” for “120 mg/m2 of ritonavir”; summary of the method: as §2
[7] = Tmax in HIV-infected patient at 400 mg/m2, po administered every 12 hrs for 2 weeks co-administered with 120 mg/m2 of ritonavir; settings: human, in vivo, in the assay text read “100 mg/m2 of ritonavir” for “120 mg/m2 of ritonavir”; summary of the method: as §2
[8] = AUC in HIV-infected patient at 400 mg/m2, po administered every 12 hrs for 2 weeks co-administered with 120 mg/m2 of ritonavir; settings: human, plasma, in the assay text read “100 mg/m2 of ritonavir” for “120 mg/m2 of ritonavir”; summary of the method: as §2
[9] = Cmax in HIV-infected patient at 400 mg/m2, po administered every 12 hrs for 2 weeks co-administered with 120 mg/m2 of ritonavir; parameters: route oral; settings: human, in vivo, in the assay text read “100 mg/m2 of ritonavir” for “120 mg/m2 of ritonavir”; summary of the method: as §2

SMILES: CC(C)(C)NC(=O)[C@@H]1C[C@@H]2CCCC[C@@H]2CN1C[C@@H](O)[C@H](Cc1ccccc1)NC(=O)[C@H](CC(N)=O)NC(=O)c1ccc2ccccc2n1
- concentration at 12 h [1]: 1820 ng/mL
- Cmax [2]: 3600 ng/mL
- Tmax [3]: 3 h
- AUC [4]: 33700 ng·h/mL

SMILES: Cc1cccc(C)c1OCC(=O)N[C@@H](Cc1ccccc1)[C@@H](O)C[C@H](Cc1ccccc1)NC(=O)[C@H](C(C)C)N1CCCNC1=O [LOPINAVIR]
- CL/F [5]: 43 mL/min
- concentration at 12 h [6]: 8800 ng/mL
- Tmax [7]: 3 h
- AUC [8]: 157000 ng·h/mL
- Cmax [9]: 17200 ng/mL
